Cl transport mod – KCC2 (human) Cl- transport modulation; Q9H2X9; KCC2 cells, thallium flux FluoZin-2 fluorescence; B-score of Tl+ flux slope (higher = more flux/activation; lower = inhibition) at 10 µM; 190,000 tested, 2.2% active;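 active means thallium flux slope and its plate-corrected score both differing from the plate sample mean at a set confidence after two filtering rounds, in either direction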;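 further: slope of fluorescence scaled to starting intensity during 10 to 20 s after thallium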
14-3-3 Bad inh – disrupts binding of bovine 14-3-3 zeta to phospho-Bad peptide. P63103. TR-FRET 14-3-3zeta/Dy647-pBad peptide displacement, 1 h. inhibition, % at 21.7 µM. 220,000 tested, 0.71% active. AID 781;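 active means inhibition above about 70%, limit read from the data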;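 further: 0% = full 14-3-3 plus peptide FRET controls and 100% = background without 14-3-3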
Target sequence (P63103 whole entry, looked up): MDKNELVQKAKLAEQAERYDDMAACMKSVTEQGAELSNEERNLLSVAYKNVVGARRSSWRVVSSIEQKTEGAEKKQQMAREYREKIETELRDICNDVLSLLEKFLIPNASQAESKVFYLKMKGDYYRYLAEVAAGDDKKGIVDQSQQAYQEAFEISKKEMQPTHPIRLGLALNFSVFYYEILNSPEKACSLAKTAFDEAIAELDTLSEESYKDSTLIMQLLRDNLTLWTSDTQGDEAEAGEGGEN
NCF1 inh – blocks human p47phox regulatory protein of NADPH oxidases | inhibition, % at 24.7 µM | 220,000 tested, 0.53% active | P14598 | p47phox/p22phox peptide binding, fluorescence polarization, 2 h;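 active means inhibition above about 30%, limit read from the data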;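 further: 0% = p47phox with labelled peptide and 100% = labelled peptide alone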
WT yeast gro inh – growth inhibition of WT yeast, mitochondrial fusion screen | AID 1362 | mitochondrial fusion phenotypic screen, WT strain | 190,000 tested, 2.1% active | inhibition, % at 10 µM; in the data active means inhibition above about 58%; tested in S. cerevisiae
RBBP9 inhibitor – blocks human serine hydrolase RBBP9. O75884. recombinant RBBP9, FP-Rh probe fluorescence polarization. inhibition, % at 7.94 µM. 220,000 tested, 0.2% active;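 active means inhibition above the campaign mean of all tested compounds plus 3 SD, cut at about 14% in these data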;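 further: plate controls were DMSO wells with RBBP9 for no effect and wells lacking RBBP9 protein for full effect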
Target sequence (O75884 whole entry, looked up): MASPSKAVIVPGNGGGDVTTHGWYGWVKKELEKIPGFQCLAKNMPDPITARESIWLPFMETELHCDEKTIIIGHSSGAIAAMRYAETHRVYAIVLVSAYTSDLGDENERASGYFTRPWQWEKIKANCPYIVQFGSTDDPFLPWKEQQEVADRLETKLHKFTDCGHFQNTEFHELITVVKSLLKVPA
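Measured by – fluorescence polarization · Test system – RBBP9 protein · Input – 2.5 µM RBBP9 dispensing solution, before mixing · Measure – percent inhibition from mP, scaled between DMSO and no-protein wells · Benchmarks – DMSO-treated enzyme wells and wells lacking RBBP9 · Times – preincubation 30 min plus labeling 45 min at 25 °C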
ROMK primary – human ROMK K+ channel modulation, primary screen; P48048; B-score at 10 µM; 130,000 tested, 2% active; Tet-inducible ROMK, thallium flux fluorescence; actives lie on both sides;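 active means signal ratio slope over the read window, or its plate-corrected B-score, at least 3 SD from the plate mean, either direction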;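 further: B-score of the F/F0 ratio slope over 7 to 12 s after thallium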
KCC2 sec1 – confirmation of human KCC2 transport modulators. shares compounds with Cl transport mod. HEK293-KCC2, thallium flux, FluoZin2 fluorescence; active compounds read high. normalised thallium flux (F/F0 slope) at 10 µM. 3,700 tested, 15% active. AID 1713;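 active means thallium flux slope above the same plate's solvent-only control mean plus 3 SD; inconclusive means the two replicate wells disagree; inactive means no significant difference from solvent-only control wells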
KCC2 bumet counter – bumetanide-insensitive thallium flux in KCC2 cells with ouabain, counter-screen; normalized thallium flux at 10 µM; AID 1714; shares compounds with Cl transport mod; 3,700 tested, 49% active; HEK293-KCC2 + bumetanide/ouabain, thallium flux FluoZin2; active compounds read high;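 active means thallium entry rate above the same plate's blocked-transporter control wells by more than 3 SD; inconclusive means the two repeat wells disagree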;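 further: raw slope of fluorescence over initial fluorescence between 10 and 20 s after thallium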
KCC2 sec2 – confirmation of human KCC2 transport modulators; shares compounds with Cl transport mod; HEK293-KCC2, thallium flux FluoZin2 fluorescence; actives lie on both sides; F/F0 rise rate, 10–20 s post-thallium; normalized thallium flux at 10 µM; 3,700 tested, 23% active; AID 1715;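 active means thallium flux slope more than 3 SD above or below the plate's solvent-only control mean, mostly below; inconclusive means the two repeat wells disagreed; inactive means no significant shift from solvent-only controls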;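 further: raw slope with 0.1% DMSO as baseline and bumetanide as block control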
HEK293 Tl flux – acts in parental HEK cells, KCC2 counter-screen; shares compounds with Cl transport mod; HEK293 parental cells, thallium flux FluoZin2, ouabain; baseline-ratio fluorescence slope, 10–20 s after thallium; thallium flux rate (normalised fluorescence) at 10 µM; 3,700 tested, 46% active; AID 1716;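 active means thallium flux rate significantly above the same plate's solvent-only control wells, beyond their mean plus 3 SD; inconclusive means the two replicate wells gave conflicting results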
KCC2 ouabain – confirmation of human KCC2 modulators with ouabain; shares compounds with Cl transport mod; HEK293-KCC2, thallium flux FluoZin2 fluorescence; bidirectional: low = inhibitor, high = activator; raw Tl+ flux slope (below DMSO = inhibition, above = activation) at 10 µM; 3,700 tested, 48% active;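 active means thallium flux slope beyond 3 SD from same-plate DMSO control mean in most replicates, usually higher, sometimes lower; inconclusive means repeat tests gave conflicting results; inactive means no significant difference from controls in most replicates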;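 further: slope of initial-normalized fluorescence between seconds 10 and 20 after thallium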
HEK293 Tl flux2 – acts in parental HEK cells, second KCC2 counter-screen; shares compounds with Cl transport mod; HEK293 parental, thallium flux FluoZin-2 fluorescence slope; thallium flux slope at 10 µM; 3,700 tested, 33% active;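 active means thallium flux slope above the same plate's solvent-control mean plus 3 SD in both duplicate wells; inconclusive means duplicate wells that disagreed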;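 further: run without ouabain in cells lacking the KCC2 cotransporter; slope of fluorescence scaled to its starting value between 10 and 20 s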
* = called active by the depositor; ? = inconclusive; / = no result shown. Only some compounds are listed: those with a hit (about 5.8% of all), similar ones and a draw of the others.

SMILES	Cl transport mod	14-3-3 Bad inh	NCF1 inh	WT yeast gro inh	RBBP9 inhibitor	ROMK primary	KCC2 sec1	KCC2 bumet counter	KCC2 sec2	HEK293 Tl flux	KCC2 ouabain	HEK293 Tl flux2
Nc1ccc(C(=O)OCC(=O)N2CCc3ccccc3C2)cc1[N+](=O)[O-]	-5.9*	-3	-4	1	-2	-0.4	0.0057	0.0058	0.027*	?	0.012*	0.01
O=C(NCc1ccc2c(c1)OCO2)c1ccc(COc2cc(Cl)ccc2Cl)o1	-5.7*	4	-24	49	-4	-0.86	0.0077	0.0043	0.023*	0.0069	0.015*	0.0095
N#CC1=C(N)Nc2nc3ccccc3n2C1c1ccc(Cl)cc1 (stereo unspecified)	-1.1	-1	-38	31	-8	/	/	/	/	/	/	/
S=c1[nH]nc(-c2ccco2)n1/N=C/c1cccc(Cl)c1	9.2*	-4	3	/	-11	/	0.018	0.014*	0.031	0.012*	0.022*	0.016*
CC(C)c1ccc(NC(=S)NNC(=O)c2cccs2)cc1	25*	-22	-8	16	-8	-0.38	?	0.038*	0.027	0.018*	?	?
O=C(c1ccc(Cl)c([N+](=O)[O-])c1)N1CCN(c2ccccn2)CC1	-0.55	3	-4	3	-4	/	/	/	/	/	/	/
CC12CC(NC(=O)N1c1cccc(C(=O)N3CCN(c4ccccc4)CC3)c1)c1ccccc1O2 (stereo unspecified)	-0.86	63	-1	2	-5	/	/	/	/	/	/	/
CCc1ccc(Nc2nnc(SCC(=O)NC(=O)c3cccn3C)s2)cc1	-4.9*	-6	-25	-20	-1	-0.014	0.005	0.0047	0.025*	?	0.012*	0.01
O=C(CCCN1C(=O)c2cccc3cccc(c23)C1=O)N1CCc2ccccc2C1	-4.1*	11	-1	0	-5	/	0.015	?	0.024*	0.0058*	0.012*	0.0087
O=C(Nc1cccnc1)c1cccc(S(=O)(=O)N2CCc3ccccc32)c1	0.16	-16	-5	6	-8	-1	/	/	/	/	/	/
O=C(O)c1cc([N+](=O)[O-])ccc1NCc1ccccc1	-5.3*	1	6	-1	3	-0.18	0.0099	0.0073	0.025*	0.0068	?	0.01
CCC(C)(C(=O)NC1CCCC1)N(Cc1cccs1)C(=O)Cc1cccs1 (stereo unspecified)	/	-12	-7	-1	7	1.1	/	/	/	/	/	/
O=[N+]([O-])c1cc(/C=N/n2c(-c3cccnc3)n[nH]c2=S)ccc1Cl	8.1*	1	-1	-1	-4	-0.56	0.0063	0.077*	0.033	?	?	?
CN1CCN(C(=S)NC(=O)c2ccc(C(C)(C)C)cc2)CC1	11*	-8	-3	-10	1	1	0.0056	0.018*	0.03	0.016*	?	0.015*
CN(C)CCCNC(=O)/C(=C\c1ccc(-c2cccc([N+](=O)[O-])c2)o1)NC(=O)c1ccccc1	0.56	-5	2	-9	4	-1.8	/	/	/	/	/	/
COc1cc(-c2[nH]ncc2CN(C)Cc2nonc2C)cc(OC)c1OC	0.36	-16	4	10	4	-0.15	/	/	/	/	/	/
CC(C)CNC(=S)NC(=O)c1csc([N+](=O)[O-])c1	31*	-2	-9	/	-4	/	?	0.069*	0.037	0.021*	0.036*	0.015*
CC(C)n1c(-c2ccccc2F)n[nH]c1=S	-0.37	-7	-16	-1	-7	/	/	/	/	/	/	/
O=c1/c(=C/c2ccc(O)c([N+](=O)[O-])c2)sc2nc3ccccc3n12	-3.7*	1	4	11	0	1	0.0058	0.0049	0.031	0.0078	0.017	0.01
Cc1ccc(NC(=O)COc2ccccc2)c(NC(=O)c2ccccc2C)c1	-0.08	/	/	/	-14	/	/	/	/	/	/	/
O=C(O)C/C(=C\c1cccc(NC(=O)c2ccccc2Cl)c1)c1nc2ccccc2s1	-4.1*	-3	-9	/	-16	/	0.0054	0.0051	0.022*	?	0.01*	0.01
CC(/C=C1\SC(=S)N(c2ccc(C(=O)O)cc2)C1=O)=C\c1ccccc1	-1.4	3	-61	/	-25	-2.5	/	/	/	/	/	/
Cc1ccc2c(Cl)cc(Cl)c(OCC(=O)NC3CCS(=O)(=O)C3)c2n1 (stereo unspecified)	10*	-15	-4	24	-8	/	0.018	0.019*	0.03	0.016*	0.022*	0.015*
CN(CC(=O)NCCc1ccc(F)cc1)Cc1cccc(Cl)c1	-1.8	-4	-8	36	-5	-0.34	/	/	/	/	/	/
Cc1cccc(-c2ncc(S(=O)(=O)C(C)(C)C)c(N)n2)c1	-0.028	2	-3	/	-12	/	/	/	/	/	/	/
SMILES	Cl transport mod	14-3-3 Bad inh	NCF1 inh	WT yeast gro inh	RBBP9 inhibitor	ROMK primary	KCC2 sec1	KCC2 bumet counter	KCC2 sec2	HEK293 Tl flux	KCC2 ouabain	HEK293 Tl flux2
COc1ccc(-c2cc(CCCC(=O)NCCc3ccccc3)no2)cc1	-4.3*	0	-15	/	-6	0.5	0.009	0.0067	?	0.007	0.016*	0.01
CCCCCCCCNC(=O)C(CCC(=O)OCc1ccccc1)NC(C)=O (stereo unspecified)	/	-7	1	0	3	-1.9	0.0056	0.0043	0.023*	?	0.013*	0.0099
COc1ccc(-c2nc3n(n2)C(c2ccncc2)C(C(N)=O)=C(C)N3)cc1 (stereo unspecified)	11*	-6	13	13	-4	/	0.0081	0.007	0.032	0.008	0.022	0.011
Fc1ccc(CNC(=S)NCc2ccc(F)cc2)cc1	/	-4	-19	/	1	/	/	/	/	/	/	/
COc1ccc(-c2nc3ccccc3n2Cc2ccccc2)cc1	-0.24	-2	-2	45	-9	-0.58	/	/	/	/	/	/
CC(C)NC(=O)COc1ccc(S(=O)(=O)N(C)Cc2ccccc2)cc1	-0.79	-1	10	/	-7	/	/	/	/	/	/	/
CC(C)CC(=O)Nc1ccc(C(=O)Cn2nc(C(=O)O)c3ccccc3c2=O)cc1	-0.73	-2	-18	-6	-3	0.52	/	/	/	/	/	/
COc1ccc(CCC(=O)N2CCCSC2=Nc2ccc(C(C)=O)cc2)cc1	-0.79	1	-7	-6	-6	/	/	/	/	/	/	/
O=C(Nc1nnc(-c2ccccc2)o1)Nc1ccc(F)cc1F	3.7	-5	-18	3	-5	-0.22	/	/	/	/	/	/
Cc1cc(C)c2c(=O)n(CC(=O)Nc3ccc(Br)c(C)c3)sc2n1	0.017	19	15	/	10	/	/	/	/	/	/	/

Bioassay records as filed in PubChem.
